Reference: ChEMBL document CHEMBL1150238, “Podophyllotoxin directly binds a hinge domain in E2 of HPV and inhibits an E2/E7 interaction in vitro” (Bioorg Med Chem, 2008)
The source made the active and inactive calls. The calls are words filed in the database; no cut-off is given here.

How the values were obtained:
[1] = Cytotoxicity against mouse L210 cells after 48 hrs; assay type: functional, cell-based; conditions: L210, 48 h
How it was run: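 Cells seeded at 1.0 × 10⁴ per 100 µL and preincubated 24 h at 37 °C, 5% CO2. They were then exposed to graded compound concentrations for 48 h. WST-8 reagent added for 4 h, and absorbance read at 450 nm.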

[2] = target: T1, Regulatory protein E2 (Human papillomavirus type 1a) (UniProt P03118); assay: Inhibition of HPV1a E2-E7 protein interaction at 250 uM assessed as rate of E2 binding to E7 protein by surface plasmon resonance method; design: scale not given: the % may be the effect or the level left
T1 sequence (whole entry): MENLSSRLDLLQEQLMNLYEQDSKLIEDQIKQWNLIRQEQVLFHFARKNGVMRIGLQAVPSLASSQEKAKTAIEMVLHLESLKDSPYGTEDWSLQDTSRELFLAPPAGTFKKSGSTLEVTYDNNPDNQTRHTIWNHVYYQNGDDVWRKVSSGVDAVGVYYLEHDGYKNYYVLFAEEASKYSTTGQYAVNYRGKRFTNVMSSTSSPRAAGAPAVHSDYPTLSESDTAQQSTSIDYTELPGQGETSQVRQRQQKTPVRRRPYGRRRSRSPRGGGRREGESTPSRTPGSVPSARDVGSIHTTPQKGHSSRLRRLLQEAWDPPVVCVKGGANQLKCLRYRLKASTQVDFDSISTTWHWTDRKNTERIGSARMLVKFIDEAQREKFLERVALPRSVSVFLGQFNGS
How it was run: (§1)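 SPR competition format: E2 protein at 0.1 µM was mixed with PT in 5% DMSO and injected at 30 µL/min, 25 °C. Bound E2 amount was compared at 115 s after injection. Buffer alone and PT without E2 served as sensorgram controls.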

Regulatory protein E2 [3] = target: T2, Regulatory protein E2 (Human papillomavirus type 1a, UniProt P03118); assay: Binding affinity to HPV1a recombinant E2 protein by surface plasmon resonance method
T2 sequence (P03118 whole entry): T1 sequence (whole entry)
How it was run: (§2)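 E2 proteins (full-length and HPV 1a domain constructs, FLAG-tagged) expressed in E. coli with 1 mM IPTG induction for 3 h and purified by FPLC. Proteins amine-coupled to sensor chip (EDC/NHS activation, 10 mM acetate pH 4.0–6.0, ethanolamine block). PT flowed at various concentrations in PBS pH 7.4, 0.005% Tween20, 5% glycerol, 5% DMSO, 20–30 µL/min, 25 °C. Reference flow cell subtracted, KD derived; replicates over two times.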

[4] = target: T1, Regulatory protein E2 (Human papillomavirus type 1a); assay: Inhibition of HPV1a E2-E7 protein interaction at 500 uM assessed as rate of E2 binding to E7 protein by surface plasmon resonance method; design: scale not given: the % may be the effect or the level left; how it was run: as §1
Regulatory protein E2 [5] = target: T2, Regulatory protein E2; assay: Binding affinity to HPV1a recombinant E2 protein hinge domain by surface plasmon resonance assay; how it was run: as §2
Regulatory protein E2 [6] = target: T2, Regulatory protein E2; assay: Binding affinity to HPV1a recombinant E2 protein activator domain by surface plasmon resonance assay; how it was run: as §2
Regulatory protein E2 [7] = target: T3, Regulatory protein E2 (Human papillomavirus 16, UniProt P03120); assay: Binding affinity to HPV16 recombinant E2 protein by surface plasmon resonance method; how it was run: as §2
T3 sequence (P03120 whole entry): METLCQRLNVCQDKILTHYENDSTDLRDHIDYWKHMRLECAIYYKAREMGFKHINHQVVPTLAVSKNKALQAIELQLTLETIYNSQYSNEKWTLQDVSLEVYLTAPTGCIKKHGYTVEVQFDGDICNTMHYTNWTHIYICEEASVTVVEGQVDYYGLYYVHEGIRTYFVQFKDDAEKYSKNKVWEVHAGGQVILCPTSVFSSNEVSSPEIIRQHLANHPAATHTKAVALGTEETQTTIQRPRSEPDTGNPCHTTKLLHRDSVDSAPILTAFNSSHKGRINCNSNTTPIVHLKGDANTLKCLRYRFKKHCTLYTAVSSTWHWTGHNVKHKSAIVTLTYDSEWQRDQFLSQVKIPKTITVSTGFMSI

Regulatory protein E2 [8] = target: T4, Regulatory protein E2 (human papillomavirus 11, UniProt P04015); assay: Binding affinity to HPV11 recombinant E2 protein by surface plasmon resonance method; how it was run: as §2
T4 sequence (P04015 whole entry): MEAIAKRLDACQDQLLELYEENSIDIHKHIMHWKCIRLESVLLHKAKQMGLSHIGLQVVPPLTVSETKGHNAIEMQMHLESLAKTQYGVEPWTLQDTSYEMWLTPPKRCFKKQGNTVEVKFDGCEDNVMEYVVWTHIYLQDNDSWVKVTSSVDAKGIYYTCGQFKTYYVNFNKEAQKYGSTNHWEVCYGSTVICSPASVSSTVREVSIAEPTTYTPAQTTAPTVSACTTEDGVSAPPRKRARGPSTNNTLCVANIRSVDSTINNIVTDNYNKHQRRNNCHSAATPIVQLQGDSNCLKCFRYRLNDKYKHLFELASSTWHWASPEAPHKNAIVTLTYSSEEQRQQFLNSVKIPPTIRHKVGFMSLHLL

[9] = target: T1, Regulatory protein E2 (Human papillomavirus type 1a); assay: Inhibition of HPV1a recombinant E2 protein-DNA interaction by electron mobility shift assay
Regulatory protein E2 [10] = target: T2, Regulatory protein E2; assay: Binding affinity to HPV1a recombinant E2 protein DNA binding domain by surface plasmon resonance assay; how it was run: as §2

COc1cc([C@@H]2c3cc4c(cc3[C@H](OC(=O)CCCCCNC(=O)CCCC[C@@H]3SC[C@@H]5NC(=O)N[C@@H]53)[C@H]3COC(=O)[C@H]23)OCO4)cc(OC)c1OC
IC50 [1]: 0.4 µM

COc1cc([C@@H]2c3cc4c(cc3[C@@H](O[C@@H]3O[C@@H]5CO[C@@H](C)O[C@H]5[C@H](O)[C@H]3O)[C@H]3COC(=O)[C@H]23)OCO4)cc(OC)c1O [ETOPOSIDE]
Activity [2]: 82% | Kd (Regulatory protein E2 [3]): 210 µM

COc1cc([C@@H]2c3cc4c(cc3[C@H](O)[C@H]3COC(=O)[C@H]23)OCO4)cc(OC)c1OC [PODOFILOX]
Activity [4]: 49.1% | Kd (Regulatory protein E2 [5]): 1.05 µM | Kd (Regulatory protein E2 [6]): > 400 µM | Kd (Regulatory protein E2 [7]): 70.5 µM | Activity [2]: 60.6% | Kd (Regulatory protein E2 [8]): 20.1 µM | IC50 [1]: 0.007 µM | Activity [9]: inactive | Kd (Regulatory protein E2 [3]): 24.1 µM | Kd (Regulatory protein E2 [10]): > 400 µM
